Measured values pooled from the literature.
Lines come from different studies, so protocols differ.
Target: Interleukin-1 receptor-associated kinase 4 (IRAK4, Homo sapiens, UniProt Q9NWZ3)
One construct used (Q9NWZ3 1-460): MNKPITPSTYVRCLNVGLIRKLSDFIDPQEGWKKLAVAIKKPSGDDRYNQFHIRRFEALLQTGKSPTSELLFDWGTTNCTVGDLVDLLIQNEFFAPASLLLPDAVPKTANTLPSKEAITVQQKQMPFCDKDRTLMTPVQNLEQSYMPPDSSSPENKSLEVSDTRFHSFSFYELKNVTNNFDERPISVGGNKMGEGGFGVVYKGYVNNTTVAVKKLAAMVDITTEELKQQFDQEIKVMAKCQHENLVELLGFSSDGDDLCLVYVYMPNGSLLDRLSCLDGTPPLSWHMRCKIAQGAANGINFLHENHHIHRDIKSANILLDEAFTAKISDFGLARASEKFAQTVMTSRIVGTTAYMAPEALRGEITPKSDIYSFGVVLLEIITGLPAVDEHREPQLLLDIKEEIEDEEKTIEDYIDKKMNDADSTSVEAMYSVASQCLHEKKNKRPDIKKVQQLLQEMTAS

SMILES | read-out | method | concentration | remaining binding [%]
O=C(NCCCN1CCOCC1)c1ccc(Nc2ncc(Cl)c(-c3ccc(Cl)s3)n2)cc1 | binding | competition with immobilised ligand | 1 µM | 75
c1cncc(-c2cccc(Nc3nccc(NC4CCCCC4)n3)c2)c1 | binding | competition with immobilised ligand | 10 µM | 34
CN(C)c1nccc(-c2cnn3ncccc23)n1 | binding | – | 1 µM | 73
CCOC(=O)c1cc2cc(-c3cc(C(=O)NCc4ccc(C(=O)O)cc4)nn3C)ccc2[nH]1 | cell-free assay | competition with immobilised ligand | 0.1 µM | 91
C[C@@H]1CCN(c2nccc(-c3cnn4ncccc34)n2)C1 | binding | – | 1 µM | 100
Nc1ncc2c(n1)-c1c([nH]c3ccc(C#CC4CC4)cc13)CCCC2 | binding | competition with immobilised ligand | 1 µM | 86
CN(CCCC(F)(F)F)c1nccc(-c2cnn3ncccc23)n1 | binding | – | 1 µM | 100
O=C(c1ccc(Nc2nccc(-c3cc4ccccc4s3)n2)cc1)N1CCC(N2CCCC2)CC1 | binding | competition with immobilised ligand | 1 µM | 100
N[C@@H]1CCN(c2nccc(-c3cnn4ncccc34)n2)C1 | binding | – | 1 µM | 99
O=C(NCCCN1CCOCC1)c1ccc(Nc2nccc(-c3cc4ccccc4s3)n2)cc1 | binding | competition with immobilised ligand | 1 µM | 75
CCS(=O)(=O)c1cc2cc(C[C@@](O)(CC(C)(C)c3ccc(F)cc3C(N)=O)C(F)(F)F)[nH]c2cn1 | cell-free assay | competition with immobilised ligand | 1 µM | 100
CNC(=O)[C@@H]1CC[C@@H](n2c(-c3ccc4cnccc4c3)nc3ccc(C(=O)NCc4cccc(C(N)=O)c4)cc32)C1 | binding | competition with immobilised ligand | 1 µM | 100
O=C(NCc1ncc(C(F)(F)F)cc1Cl)c1ccc2c(c1)C1(CCS(=O)(=O)CC1)[C@H](C1CC1)N2S(=O)(=O)c1ccc(F)cc1 | cell-free assay | competition with immobilised ligand | 1 µM | 100
CC1CCCN1c1nccc(-c2cnn3ncccc23)n1 (centres unmarked) | binding | – | 1 µM | 84
O=C(NCCCC1CCCCC1)c1ccc(CNC(=O)c2cnn(-c3ccccc3)c2C(F)(F)F)cc1 | cell-free assay | competition with immobilised ligand | 0.1 µM | 100
Cc1cnn2ncc(-c3ccnc(N(C)C)n3)c2c1 | binding | – | 1 µM | 100
CN([C@@H]1CCc2c(CC(=O)O)c3cc(S(C)(=O)=O)ccc3n2C1)S(=O)(=O)c1ccc(F)cc1 | cell-free assay | competition with immobilised ligand | 1 µM | 95
O=C(Nc1c[nH]nc1C(=O)NC1CCNCC1)c1cc(F)cc(F)c1 | binding | competition with immobilised ligand | 1 µM | 100
CCN1CCN(Cc2ccc(C(=O)Nc3ccc(C)c(Oc4ccc5c(c4)CC(=O)N5)c3)cc2C(F)(F)F)CC1 | binding | competition with immobilised ligand | 1 µM | 84
C[C@H](c1ccnc(Nc2nc3ccc(-c4cc(N(C)C)ncn4)cc3[nH]2)c1)N1CCN(C(=O)CC(F)(F)F)CC1 | cell-free assay | competition with immobilised ligand | 0.1 µM | 100
